ChEMBL document CHEMBL3871288, “Marine sponge alkaloids as a source of anti-bacterial adjuvants” (Bioorg Med Chem Lett, 2016)

Columns and labels:
Staphylococcus aureus [1] = assay: Antibiofilm activity against methicillin-resistant Staphylococcus aureus BAA-1685 after 24 hrs by crystal violet staining based assay; assay type: functional; conditions: BAA-1685, 24 h
Acinetobacter baumannii [2] = assay: Antibiofilm activity against Acinetobacter baumannii ATCC 19606 after 24 hrs by crystal violet staining based assay; assay type: functional; conditions: ATCC 19606, 24 h
Staphylococcus aureus [3] = assay: Potentiation of oxacillin-induced antibacterial activity against methicillin-resistant Staphylococcus aureus BAA-1556 assessed as oxacillin MIC at 5 uM measured after 16 to 18 hrs by serial dilution assay (reference value: 32 ug/ml); assay type: functional
Staphylococcus aureus [4] = assay: Potentiation of oxacillin-induced antibacterial activity against methicillin-resistant Staphylococcus aureus BAA-1556 assessed as oxacillin MIC at 10 uM measured after 16 to 18 hrs by serial dilution assay (reference value: 32 ug/ml); assay type: functional
Acinetobacter baumannii [5] = assay: Potentiation of meropenem-induced antibacterial activity against Acinetobacter baumannii AB5075 assessed as meropenem MIC at 10 uM measured after 16 to 18 hrs by serial dilution assay (reference value: 32 ug/ml); assay type: functional
Acinetobacter baumannii [6] = assay: Antibiofilm activity against Acinetobacter baumannii ATCC 19606 at 100 uM after 24 hrs by crystal violet staining based assay relative to control; assay type: functional; conditions: ATCC 19606, 24 h
Staphylococcus aureus [7] = assay: Potentiation of oxacillin-induced antibacterial activity against methicillin-resistant Staphylococcus aureus BAA-1556 assessed as oxacillin MIC at 50 uM measured after 16 to 18 hrs by serial dilution assay (reference value: 32 ug/ml); assay type: functional
Pseudomonas aeruginosa = assay: Antibiofilm activity against Pseudomonas aeruginosa PA14 after 24 hrs by crystal violet staining based assay; assay type: functional; conditions: PA14, 24 h
Staphylococcus aureus [8] = assay: Potentiation of oxacillin-induced antibacterial activity against methicillin-resistant Staphylococcus aureus BAA-1556 assessed as oxacillin MIC at 40 uM measured after 16 to 18 hrs by serial dilution assay (reference value: 32 ug/ml); assay type: functional
Staphylococcus aureus [9] = assay: Ratio of oxacillin MIC for methicillin-resistant Staphylococcus aureus BAA-1556 in presence of test compound to oxacillin MIC for methicillin-resistant Staphylococcus aureus harboring vraR mutant in presence of test compound; assay type: functional
Staphylococcus aureus [10] = assay: Potentiation of vancomycin-induced antibacterial activity against vancomycin intermediate Staphylococcus aureus ATCC 700699 assessed as vancomycin MIC at 25 uM measured after 16 to 18 hrs by serial dilution assay (reference value: 8 ug/ml); assay type: functional; conditions: Mu50
How it was run: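 Vancomycin MIC was measured against vancomycin-intermediate S. aureus ATCC 700699 with the alkaloid co-dosed at a fixed concentration. Levels used across the series were 25 and 50 µM.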

Staphylococcus aureus [11] = assay: Potentiation of oxacillin-induced antibacterial activity against methicillin-resistant Staphylococcus aureus harboring vraR mutant assessed as oxacillin MIC at 25 uM measured after 16 to 18 hrs by serial dilution assay; assay type: functional
Staphylococcus aureus [12] = assay: Potentiation of oxacillin-induced antibacterial activity against methicillin-resistant Staphylococcus aureus BAA-1556 assessed as oxacillin MIC at 25 uM measured after 16 to 18 hrs by serial dilution assay (reference value: 32 ug/ml); assay type: functional
Staphylococcus aureus [13] = assay: Potentiation of oxacillin-induced antibacterial activity against methicillin-resistant Staphylococcus aureus NE481 assessed as oxacillin MIC at 25 uM measured after 16 to 18 hrs by serial dilution assay (reference value: 1 ug/ml)
Staphylococcus aureus [14] = assay: Potentiation of vancomycin-induced antibacterial activity against vancomycin intermediate Staphylococcus aureus ATCC 700699 assessed as vancomycin MIC at 50 uM measured after 16 to 18 hrs by serial dilution assay (reference value: 8 ug/ml); assay type: functional; conditions: Mu50
Acinetobacter baumannii [15] = assay: Antibiofilm activity against Acinetobacter baumannii ATCC 19606 at 50 uM after 24 hrs by crystal violet staining based assay relative to control; assay type: functional; conditions: ATCC 19606, 24 h

Nc1ncc([C@@H]2[C@@H](CNC(=O)c3cc(Br)c[nH]3)[C@H](CNC(=O)c3cc(Br)c[nH]3)[C@H]2c2cnc(N)[nH]2)[nH]1
IC50 (Staphylococcus aureus [1]): 37.6 µM | IC50 (Acinetobacter baumannii [2]): 30.5 µM

Nc1nc([C@@H]2c3[nH]c(N)nc3C[C@H](CNC(=O)c3cc(Br)c[nH]3)[C@H]2CNC(=O)c2cc(Br)c(Br)[nH]2)c[nH]1 [BROMOAGELIFERIN]
MIC (Staphylococcus aureus [3]): 16 µg/mL | MIC (Staphylococcus aureus [4]): 2 µg/mL | MIC (Acinetobacter baumannii [5]): 8 µg/mL | IC50 (Staphylococcus aureus [1]): 10.6 µM | IC50 (Acinetobacter baumannii [2]): 28.3 µM

Nc1ncc(/C=C/CNC(=O)c2cc(Br)c(Br)[nH]2)[nH]1 [OROIDIN]
inhibition at 100 µM (Acinetobacter baumannii [6]): 29% | MIC (Staphylococcus aureus [7]): 0.5 µg/mL | IC50 (Pseudomonas aeruginosa): 166 µM | MIC (Staphylococcus aureus [8]): 2 µg/mL | Ratio (Staphylococcus aureus [9]): 4 | MIC (Staphylococcus aureus [10]): 4 µg/mL | IC50 (Staphylococcus aureus [1]): 77.3 µM | MIC (Staphylococcus aureus [11]): 2 µg/mL | MIC (Staphylococcus aureus [12]): 8 µg/mL | MIC (Staphylococcus aureus [13]): 0.5 µg/mL | IC50 (Acinetobacter baumannii [2]): > 100 µM | MIC (Staphylococcus aureus [14]): 2 µg/mL

Nc1ncc([C@@H]2[C@@H](CNC(=O)c3cc(Br)c(Br)[nH]3)[C@H](CNC(=O)c3cc(Br)c(Br)[nH]3)[C@H]2c2cnc(N)[nH]2)[nH]1
MIC (Staphylococcus aureus [3]): 8 µg/mL | MIC (Staphylococcus aureus [4]): 2 µg/mL | MIC (Acinetobacter baumannii [5]): 8 µg/mL | IC50 (Staphylococcus aureus [1]): 15.3 µM | inhibition at 50 µM (Acinetobacter baumannii [15]): 48% | IC50 (Acinetobacter baumannii [2]): > 50 µM
